pIC50: −log10 of the molar value. Calls of active or inactive are those of the source. The rule behind the calls is not given here.

In series [1] the test system is Plasmodium falciparum. Nature of the series: Antimalarial activity against stage III gametocytes of Plasmodium falciparum 3D7 expressing GFP infected erythrocytes assessed inhibition of gametocyte level at 10 uM after 72 hrs followed by compound washout and measured after 24 hrs by Giemsa-staining based microscopic analysis relative to control. In kind it is functional. As to conditions: 3D7, Erythrocyte. In outline:
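P. falciparum 3D7HT-GFP was sorbitol-synchronized, and schizonts were Percoll-purified and cultured at 3% hematocrit until stage III gametocytes appeared. Microcultures of 1 mL (1-2% gametocytemia, 2.5% hematocrit) got 10 µM compound or DMSO (<0.3%) for 72 h, then compound-free medium for 24 h. Stage IV/V gametocytes were counted per 3000 RBC on Giemsa smears, in duplicate by two microscopists. Inhibition = 100 − (treated/drug-free control ×100).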

A further series has as its system Erythrocyte. Nature of the series: Hemolytic activity in RBC (unknown origin) assessed as hemolysis at 10 uM incubated for 1 hr by microplate reader assay. Type of series: toxicity, cell-based. As to conditions: human. The procedure, abridged:
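Human blood had plasma removed by spinning. RBC were washed three times in 0.01 M PBS pH 7.4 and set to 6% hematocrit. They were mixed with an equal volume of compound at 20 µM in PBS with 1.3% DMSO and kept 1 h at 37 °C, then spun. Supernatant A450 was read. Hemolysis % was scaled between PBS/0.65% DMSO (negative) and 1% Triton X-100 (positive).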

Series [2] has as its system Plasmodium falciparum. Nature of the series: Antimalarial activity against blood stage chloroquine-sensitive Plasmodium falciparum 3D7 expressing GFP infected in erythrocytes assessed as inhibition of parasite growth at 10 uM incubated for 72 hrs by flow cytometry analysis relative to control. Type of series: functional. To be noted: 3D7, Erythrocyte. The procedure, abridged:
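Unsynchronized P. falciparum 3D7-GFP culture (0,6% hematocrit, 0,5% parasitaemia) was exposed to 10 µM compound for 72 h at 37 °C and 5% CO2. Growth was read by flow cytometry of GFP (Fl-1, 488 nm excitation), counting 20,000–40,000 erythrocytes per well.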
(A flow cytometer gives signals particle by particle.)

A short description of series [3]: Stability of compound assessed as degradation temperature at 25 to 500 degreeC under N2 gas by thermogravimetric analysis. Type of series: physicochemical. The procedure, abridged: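 Thermogravimetric analysis heated samples from 25 to 500 °C at 5 °C/min under N2 flowing at 50 mL·min⁻¹.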
Series [4] deals with Plasmodium falciparum. Nature of the series: Antimalarial activity against blood stage chloroquine-sensitive Plasmodium falciparum 3D7 expressing GFP infected in erythrocytes assessed as reduction in parasitemia incubated for 72 hrs by flow cytometry analysis. In kind it is functional, organism-based. As to conditions: 3D7, Erythrocyte. In outline:
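Growth was read by flow cytometry on the GFP channel (488 nm excitation), counting 20,000–40,000 RBC per well. IC50 values were fitted from the curves and reported as the mean of at least three experiments, each in duplicate.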

Another series concerns Huh-7. In words: Cytotoxicity against human Huh-7 cells assessed as reduction in cell viability at 10 uM by AlamarBlue assay. In kind it is toxicity, cell-based. To be noted: huh-7, 10 µM. The procedure, abridged:
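Huh-7 hepatoma cells were cultured in RPMI with 10% FCS, non-essential amino acids, glutamine, penicillin/streptomycin and 10 mM HEPES pH 7, at 37 °C and 5% CO2, within the liver-stage infection setup. Viability was read by AlamarBlue following the manufacturer's protocol.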
(The colour change of resazurin is a common sign of viable cells or microbes.)

Another series deals with Plasmodium berghei. In words: Antimalarial activity against Plasmodium berghei sporozoites expressing firefly luciferase infected in human Huh-7 cells assessed reduction in parasite growth at 10 uM preincubated for 1 hr followed by infection and measured after 48 hrs by luminescence analysis. Type of series: functional, organism-based. To be noted: time 49.0 hrs. The procedure, abridged:
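Huh-7 hepatoma cells were grown in RPMI with 10% FCS, non-essential amino acids, glutamine, penicillin/streptomycin and 10 mM HEPES pH 7, at 37 °C and 5% CO2. Cells were seeded at 1.2×10⁴/well the day before. Compound medium was added ~1 h before infection with firefly luciferase P. berghei sporozoites freshly dissected from mosquito salivary glands, then spun at 1700 g for 5 min. Parasite load was read at 48 h by lysate luminescence after luciferin addition.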

In series [5] the test system is Plasmodium falciparum. Nature of the series: Antimalarial activity against blood stage chloroquine-resistant Plasmodium falciparum Dd2 infected in erythrocytes assessed as reduction in parasitemia incubated for 72 hrs by flow cytometry analysis. In kind it is functional, organism-based. As to conditions: Dd2, Erythrocyte.

Broadly, the inhibition is how much of the control response was suppressed. Take `CCN(CC)CCCC(C)Nc1ccnc2cc(Cl)ccc12.O=P(O)(O)O.O=P(O)(O)O` (centres undefined) [CHLOROQUINE PHOSPHATE]: the inhibition at 10 µM is 72% in the series with Plasmodium falciparum [1] and 98% in the series with Plasmodium falciparum [2]. For the same molecule, in the series with Erythrocyte, the Activity entry is reported as “Non-Toxic”.

One may read the pIC50 as the negative decadic logarithm of the IC50, by convention in mol/L. With `COc1cc(NC(C)CCCN)c2ncccc2c1.C[C@H](CCC(=O)O)[C@H]1CC[C@H]2[C@@H]3[C@H](O)C[C@@H]4C[C@H](O)CC[C@]4(C)[C@H]3CC[C@]12C`, the T in series [3] came to 366 °C. In addition, the pIC50 with Plasmodium falciparum [4] was 6.42. Also, the figures for the inhibition at 10 µM with Plasmodium falciparum [1] and in the series with Plasmodium falciparum [2] were 80% and 82%, respectively. Also, the Activity result in the series with Erythrocyte and with Huh-7 was “Non-Toxic” in each case.

For the molecule `COc1cc(NC(C)CCCN)c2ncccc2c1.C[C@H](CCC(=O)O)[C@H]1CC[C@H]2[C@@H]3CC[C@@H]4C[C@H](O)CC[C@]4(C)[C@H]3C[C@H](O)[C@]12C`, the T in series [3] is 348 °C. Further, the pIC50 in the series with Plasmodium falciparum [4] is 6.22. Further, the inhibition at 10 µM is 86% in the series on Plasmodium falciparum [1] and 82% with Plasmodium falciparum [2]. The Activity result with Erythrocyte and in the series with Huh-7 was “Non-Toxic” throughout.

For the molecule `COc1cc(NC(C)CCCN)c2ncccc2c1.C[C@H](CCC(=O)O)[C@H]1CC[C@H]2[C@@H]3[C@H](O)C[C@@H]4C[C@H](O)CC[C@]4(C)[C@H]3C[C@H](O)[C@]12C`, the T in series [3] amounted to 359 °C. The pIC50 with Plasmodium falciparum [4] was 6.23. Besides, the inhibition at 10 µM was 91% in the series on Plasmodium falciparum [1] and 82% in the series with Plasmodium falciparum [2]. Besides, the Activity entry in the series on Erythrocyte and in the series on Huh-7 was “Non-Toxic” each time.

Consider `CCN(CC)CCCC(C)Nc1ccnc2cc(Cl)ccc12.C[C@H](CCC(=O)O)[C@H]1CC[C@H]2[C@@H]3[C@H](O)C[C@@H]4C[C@H](O)CC[C@]4(C)[C@H]3C[C@H](O)[C@]12C`, for which the T in series [3] came out at 253 °C. The inhibition at 10 µM was found to be 88% in the series on Plasmodium falciparum [1] and 97% in the series on Plasmodium falciparum [2]. Also, the Activity result in the series on Erythrocyte and with Huh-7 was “Non-Toxic” each time.

Take `CCN(CC)CCCC(C)Nc1ccnc2cc(Cl)ccc12.C[C@H](CCC(=O)O)[C@H]1CC[C@H]2[C@@H]3[C@H](O)C[C@@H]4C[C@H](O)CC[C@]4(C)[C@H]3CC[C@]12C`: the T in series [3] amounted to 255 °C. For the same molecule, the inhibition at 10 µM in the series with Plasmodium falciparum [1] was determined as 87%; in the series with Plasmodium falciparum [2] it was 97%. For the same molecule, the Activity entry in the series on Erythrocyte and in the series with Huh-7 was “Non-Toxic” throughout.

Consider `COc1cc(NC(C)CCCN)c2ncccc2c1.C[C@H](CCC(=O)NCC(=O)O)[C@H]1CC[C@H]2[C@@H]3[C@H](O)C[C@@H]4C[C@H](O)CC[C@]4(C)[C@H]3C[C@H](O)[C@]12C`, for which the T in series [3] came to 255 °C. Besides, in the series on Plasmodium falciparum [4], the pIC50 was 6.42. Moreover, the inhibition at 10 µM with Plasmodium falciparum [1] was 81%; with Plasmodium falciparum [2] it was 82%. Besides, the Activity entry with Erythrocyte and in the series with Huh-7 was “Non-Toxic” in each case.

Take `COc1cc(NC(C)CCCN)c2ncccc2c1.C[C@H](CCC(=O)O)[C@H]1CC[C@H]2[C@@H]3CC[C@@H]4C[C@H](O)CC[C@]4(C)[C@H]3CC[C@]12C` [listing 1 of 2 here]: the result with Plasmodium berghei was Active.

For the molecule `C[C@H](CCC(=O)O)[C@H]1CC[C@H]2[C@@H]3[C@H](O)C[C@@H]4C[C@H](O)CC[C@]4(C)[C@H]3C[C@H](O)[C@]12C` [CHOLIC ACID], the T in series [3] worked out at 360 °C. The inhibition at 10 µM with Plasmodium falciparum [1] stood at 39%. Besides, the Activity entry in the series on Erythrocyte was “Non-Toxic”.

`COc1cc(NC(C)CCCN)c2ncccc2c1.O=P(O)(O)O.O=P(O)(O)O` (centres undefined) [PRIMAQUINE PHOSPHATE]: the pIC50 in the series on Plasmodium falciparum [4] was 6.38; in the series on Plasmodium falciparum [5], 6.33. The inhibition at 10 µM in the series on Plasmodium falciparum [1] came out at 93%; with Plasmodium falciparum [2] it was 83%. Also, in the series on Erythrocyte, the Activity result is listed as “Non-Toxic”.

Regarding `C[C@H](CCC(=O)NCCCCNc1ccnc2cc(Cl)ccc12)[C@H]1CC[C@H]2[C@@H]3[C@H](O)C[C@@H]4C[C@H](O)CC[C@]4(C)[C@H]3C[C@H](O)[C@]12C`, the T in series [3] came to 250 °C. For the same molecule, the figures for the negative-log IC50 (pIC50) in the series on Plasmodium falciparum [4] and in the series with Plasmodium falciparum [5] were 6.97 and 6.25, respectively. In the series with Plasmodium falciparum [1], this molecule had an inhibition at 10 µM of 91%. The Activity result in the series with Erythrocyte and with Huh-7 was “Non-Toxic” each time. The result with Plasmodium berghei was Active.

Turning to `C[C@H](CCC(=O)O)[C@H]1CC[C@H]2[C@@H]3CC[C@@H]4C[C@H](O)CC[C@]4(C)[C@H]3CC[C@]12C` [LITHOCHOLIC ACID], in series [3], the T is 355 °C. Also, the inhibition at 10 µM in the series on Plasmodium falciparum [1] is 65%. The Activity entry in the series with Erythrocyte is on record as “Non-Toxic”.

Take `CCN(CC)CCCC(C)Nc1ccnc2cc(Cl)ccc12.C[C@H](CCC(=O)O)[C@H]1CC[C@H]2[C@@H]3CC[C@@H]4C[C@H](O)CC[C@]4(C)[C@H]3CC[C@]12C` [listing 1 of 2 here]: the T in series [3] turned out to be 367 °C. The inhibition at 10 µM in the series with Plasmodium falciparum [1] stood at 90%; in the series on Plasmodium falciparum [2] it was 97%. Further, the Activity entry in the series on Erythrocyte and in the series with Huh-7 was “Non-Toxic” in each case.

For `CCN(CC)CCCC(C)Nc1ccnc2cc(Cl)ccc12.C[C@H](CCC(=O)NCC(=O)O)[C@H]1CC[C@H]2[C@@H]3[C@H](O)C[C@@H]4C[C@H](O)CC[C@]4(C)[C@H]3C[C@H](O)[C@]12C`, the T in series [3] amounted to 361 °C. Further, the inhibition at 10 µM in the series on Plasmodium falciparum [1] was determined as 86%; in the series with Plasmodium falciparum [2], 97%. For the same molecule, the Activity entry with Erythrocyte and in the series on Huh-7 was “Non-Toxic” in each case.

As to `COc1cc(NC(C)CCCN)c2ncccc2c1.C[C@H](CCC(=O)O)[C@H]1CC[C@H]2[C@@H]3CC[C@@H]4C[C@H](O)CC[C@]4(C)[C@H]3CC[C@]12C` [listing 2 of 2 here], in series [3], the T worked out at 253 °C. Further, the pIC50 in the series with Plasmodium falciparum [4] is 6.37. In addition, the inhibition at 10 µM in the series on Plasmodium falciparum [1] came out at 83%; with Plasmodium falciparum [2], 82%. Further, the Activity result with Erythrocyte and in the series with Huh-7 was “Non-Toxic” throughout.

As to `C[C@H](CCC(=O)O)[C@H]1CC[C@H]2[C@@H]3CC[C@@H]4C[C@H](O)CC[C@]4(C)[C@H]3C[C@H](O)[C@]12C` [DEOXYCHOLIC ACID], the T in series [3] is 357 °C. Further, at 10 µM the inhibition in the series on Plasmodium falciparum [1] was 42%. Also, the Activity entry in the series with Erythrocyte is reported as “Non-Toxic”.

For `C[C@H](CCC(=O)NCC(=O)O)[C@H]1CC[C@H]2[C@@H]3[C@H](O)C[C@@H]4C[C@H](O)CC[C@]4(C)[C@H]3C[C@H](O)[C@]12C` [GLYCOCHOLIC ACID], the T in series [3] is 328 °C. This molecule returned an inhibition at 10 µM in the series with Plasmodium falciparum [1] of 41%. The Activity entry in the series with Erythrocyte was “Non-Toxic”.

With `CCN(CC)CCCC(C)Nc1ccnc2cc(Cl)ccc12.C[C@H](CCC(=O)O)[C@H]1CC[C@H]2[C@@H]3CC[C@@H]4C[C@H](O)CC[C@]4(C)[C@H]3CC[C@]12C` [listing 2 of 2 here], the outcome in the series with Plasmodium berghei was Active.

For the molecule `CCN(CC)CCCC(C)Nc1ccnc2cc(Cl)ccc12.C[C@H](CCC(=O)O)[C@H]1CC[C@H]2[C@@H]3CC[C@@H]4C[C@H](O)CC[C@]4(C)[C@H]3C[C@H](O)[C@]12C`, in series [3], the T was 242 °C. For the same molecule, the inhibition at 10 µM with Plasmodium falciparum [1] stood at 86%; in the series with Plasmodium falciparum [2], 97%. Besides, the Activity entry in the series with Erythrocyte and with Huh-7 was “Non-Toxic” each time.

The record behind these values is ChEMBL document CHEMBL5576157, “"Seasoning" antimalarial drugs' action: chloroquine bile salts as novel triple-stage antiplasmodial hits” (RSC Med Chem, 2024).
